Measurements from different studies.
Each line is one published result; the experiments were not run side by side.
Target: Phosphatidylinositol 4-kinase beta (PI4KB, Homo sapiens, UniProt Q9UBF8)

Structure (SMILES) | test | conditions | quantity | value
Nc1ncnc2occ(-c3ccc(NC(=O)Nc4cc(C(F)(F)F)ccc4F)cc3)c12 | enzyme activity, inhibitor | 20 µM | remaining activity | 5.9%
CCCCNc1ncc2c(-c3ccc(F)cc3)nn(C[C@H]3CC[C@H](N)CC3)c2n1 | target engagement in cells, inhibitor, chemoproteomics | 20 mM | inhibition | 29.3%
Cc1ccc(C(=O)Nc2ccc(CN3CCN(C)CC3)c(C(F)(F)F)c2)cc1C#Cc1cnc2cccnn12 | enzyme activity, inhibitor | 23.5 nM | remaining activity | 89%
O=C(Nc1nccs1)C(c1cc(F)ccc1O)N1Cc2ccccc2C1=O (stereo not shown) | enzyme activity, inhibitor | 1 µM | inhibition | 9%
CS(=O)(=O)Nc1cccc(-c2csc(NC(=O)CSc3nc4nccnc4c(=O)n3CCc3ccccc3)n2)c1 | enzyme activity, inhibitor | 10 µM | inhibition | 17%
CC1CCCN1c1nccc(-c2cnn3ncccc23)n1 (stereo not shown) | binding | 1 µM | remaining binding | 100%
O=C(Nc1cnc(Oc2ccc(F)cc2)nc1)N1CCc2ncccc2[C@@H]1c1ccc(F)cc1 | cell-free assay, competition with immobilised ligand | 1 µM | remaining binding | 89%
c1ccc(CNc2nc(N3CCOc4ccccc43)nc3c2CCCC3)cc1 | target engagement in cells, inhibitor, chemoproteomics | 20 mM | inhibition | -16.5%
CN(C)CC#Cc1ccc(OCCCc2sc(N3CCc4cccc(C(=O)Nc5nc6ccccc6s5)c4C3)nc2C(=O)O)c(F)c1 | cell-free assay, competition with immobilised ligand | 1 µM | remaining binding | 100%
O=C(CSc1nc2nccnc2c(=O)n1CCc1ccccc1)Nc1ccccc1 | enzyme activity, inhibitor | 10 µM | inhibition | < 20%
